The values that follow come from ChEMBL document CHEMBL1131013, “Synthesis and evaluation of analogues of the partial agonist 6-(propyloxy)-4-(methoxymethyl)-beta-carboline-3-carboxylic acid ethyl ester (6-PBC) and the full agonist 6-(benzyloxy)-4-(methoxymethyl)-beta-carboline-3-carboxylic acid ethyl ester (Zk 93423) at wild type and recombinant GABAA receptors” (J Med Chem, 1998).

For test [1], the target named is T1, GABA-A receptor; alpha-3/beta-3/gamma-2 (Homo sapiens, UniProt P18507+P28472+P34903).
T1 sequence (P18507 whole entry): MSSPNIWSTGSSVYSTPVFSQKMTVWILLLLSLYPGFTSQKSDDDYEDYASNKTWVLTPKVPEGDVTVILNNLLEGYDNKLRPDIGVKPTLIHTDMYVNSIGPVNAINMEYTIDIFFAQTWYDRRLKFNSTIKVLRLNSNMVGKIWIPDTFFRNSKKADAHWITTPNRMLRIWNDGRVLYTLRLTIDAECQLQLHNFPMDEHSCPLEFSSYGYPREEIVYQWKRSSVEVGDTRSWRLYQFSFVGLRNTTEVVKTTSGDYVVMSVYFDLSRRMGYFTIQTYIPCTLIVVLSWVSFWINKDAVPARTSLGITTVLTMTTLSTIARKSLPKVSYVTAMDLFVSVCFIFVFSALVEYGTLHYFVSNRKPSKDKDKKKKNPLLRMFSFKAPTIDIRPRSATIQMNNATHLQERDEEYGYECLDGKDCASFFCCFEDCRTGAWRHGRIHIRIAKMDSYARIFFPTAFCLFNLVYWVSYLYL
T1 sequence (P28472 whole entry): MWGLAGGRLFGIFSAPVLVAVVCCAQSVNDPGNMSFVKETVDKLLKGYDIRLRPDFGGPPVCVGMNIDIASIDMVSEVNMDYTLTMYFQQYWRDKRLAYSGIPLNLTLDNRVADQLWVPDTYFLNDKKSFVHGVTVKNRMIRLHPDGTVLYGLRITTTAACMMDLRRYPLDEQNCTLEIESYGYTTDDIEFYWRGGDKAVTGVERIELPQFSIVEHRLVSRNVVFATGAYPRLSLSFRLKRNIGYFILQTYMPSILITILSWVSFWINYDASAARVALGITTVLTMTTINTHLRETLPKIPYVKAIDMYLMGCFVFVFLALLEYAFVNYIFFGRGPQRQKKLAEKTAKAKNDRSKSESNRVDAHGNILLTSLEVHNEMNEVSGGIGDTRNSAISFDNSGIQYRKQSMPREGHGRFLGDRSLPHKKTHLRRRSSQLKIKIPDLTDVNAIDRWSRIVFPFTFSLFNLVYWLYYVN
T1 sequence (P34903 whole entry): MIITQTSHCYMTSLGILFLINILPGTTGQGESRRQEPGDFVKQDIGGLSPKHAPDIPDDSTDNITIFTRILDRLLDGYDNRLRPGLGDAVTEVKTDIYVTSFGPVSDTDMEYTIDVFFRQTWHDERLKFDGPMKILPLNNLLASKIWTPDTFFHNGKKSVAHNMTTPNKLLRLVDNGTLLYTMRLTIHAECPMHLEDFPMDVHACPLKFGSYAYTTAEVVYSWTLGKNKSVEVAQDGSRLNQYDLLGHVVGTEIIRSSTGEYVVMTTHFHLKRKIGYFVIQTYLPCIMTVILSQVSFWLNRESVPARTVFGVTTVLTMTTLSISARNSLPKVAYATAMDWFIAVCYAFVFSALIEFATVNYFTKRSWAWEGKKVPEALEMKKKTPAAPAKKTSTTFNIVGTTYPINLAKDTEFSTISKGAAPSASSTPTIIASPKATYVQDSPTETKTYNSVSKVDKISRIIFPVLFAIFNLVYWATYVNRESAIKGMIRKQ
The test can be described thus: Binding affinity measured using LtK- cell membranes expressing GABA alpha-3-beta-3-gamma-2 receptor.

Test [2] has as its target T2, GABA-A receptor; alpha-1/beta-3/gamma-2 (Homo sapiens, UniProt P14867+P18507+P28472).
T2 sequence (P14867 whole entry): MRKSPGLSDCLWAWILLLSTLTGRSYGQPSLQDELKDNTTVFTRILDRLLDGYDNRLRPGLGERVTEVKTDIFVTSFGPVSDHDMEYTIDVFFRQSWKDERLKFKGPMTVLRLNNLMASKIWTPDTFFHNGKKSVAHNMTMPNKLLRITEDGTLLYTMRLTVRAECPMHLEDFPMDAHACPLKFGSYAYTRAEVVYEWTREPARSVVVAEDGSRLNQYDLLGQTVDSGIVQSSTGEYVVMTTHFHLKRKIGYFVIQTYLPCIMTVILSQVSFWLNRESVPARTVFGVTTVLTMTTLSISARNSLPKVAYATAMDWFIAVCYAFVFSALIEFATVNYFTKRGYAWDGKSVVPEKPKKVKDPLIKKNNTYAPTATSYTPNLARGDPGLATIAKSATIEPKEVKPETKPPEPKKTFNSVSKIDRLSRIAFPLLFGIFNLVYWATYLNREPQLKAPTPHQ
T2 sequence (P18507 whole entry): T1 sequence (P18507 whole entry)
T2 sequence (P28472 whole entry): T1 sequence (P28472 whole entry)
Briefly: Binding affinity measured using LtK- cell membranes expressing GABA alpha-1-beta-3-gamma-2 receptor.

The target of test [3] is T3, GABA-A receptor; alpha-5/beta-3/gamma-2 (Homo sapiens, UniProt P18507+P28472+P31644).
T3 sequence (P18507 whole entry): T1 sequence (P18507 whole entry)
T3 sequence (P28472 whole entry): T1 sequence (P28472 whole entry)
T3 sequence (P31644 whole entry): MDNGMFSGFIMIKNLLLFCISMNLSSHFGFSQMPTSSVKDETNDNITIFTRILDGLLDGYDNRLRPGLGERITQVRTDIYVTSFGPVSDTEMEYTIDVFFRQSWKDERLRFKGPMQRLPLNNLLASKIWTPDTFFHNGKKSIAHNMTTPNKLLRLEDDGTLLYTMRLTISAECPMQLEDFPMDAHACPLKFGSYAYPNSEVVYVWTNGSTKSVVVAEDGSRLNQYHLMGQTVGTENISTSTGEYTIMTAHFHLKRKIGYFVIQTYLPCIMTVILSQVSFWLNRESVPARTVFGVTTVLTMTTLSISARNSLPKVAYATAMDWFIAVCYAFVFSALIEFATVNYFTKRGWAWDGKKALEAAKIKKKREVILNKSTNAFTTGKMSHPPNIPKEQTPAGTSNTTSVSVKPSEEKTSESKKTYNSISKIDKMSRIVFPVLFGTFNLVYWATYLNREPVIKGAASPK
The test can be described thus: Binding affinity measured using LtK- cell membranes expressing Gamma-aminobutyric acid A receptor alpha-5-beta-3-gamma-2.

Test [4] addresses T4, GABA-A receptor; alpha-2/beta-3/gamma-2 (Homo sapiens, UniProt P18507+P28472+P47869).
T4 sequence (P18507 whole entry): T1 sequence (P18507 whole entry)
T4 sequence (P28472 whole entry): T1 sequence (P28472 whole entry)
T4 sequence (P47869 whole entry): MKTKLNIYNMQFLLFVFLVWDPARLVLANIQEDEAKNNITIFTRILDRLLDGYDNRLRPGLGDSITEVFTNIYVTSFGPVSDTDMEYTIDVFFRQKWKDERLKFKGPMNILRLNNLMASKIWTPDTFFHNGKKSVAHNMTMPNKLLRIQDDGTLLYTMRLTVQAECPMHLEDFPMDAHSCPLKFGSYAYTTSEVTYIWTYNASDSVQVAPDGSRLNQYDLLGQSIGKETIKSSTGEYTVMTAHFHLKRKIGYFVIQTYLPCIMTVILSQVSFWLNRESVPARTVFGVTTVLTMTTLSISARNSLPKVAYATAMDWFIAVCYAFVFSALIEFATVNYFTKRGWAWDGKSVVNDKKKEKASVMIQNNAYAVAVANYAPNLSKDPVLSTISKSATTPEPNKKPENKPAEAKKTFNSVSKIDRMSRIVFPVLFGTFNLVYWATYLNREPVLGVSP
The test can be described thus: Binding affinity measured using LtK- cell membranes expressing GABA alpha-2-beta-3-gamma-2 receptor.

Test [5] addresses GABA-A receptor; alpha-6/beta-3/gamma-2 (Homo sapiens, UniProt P18507+P28472+Q16445). Briefly: Binding affinity measured using LtK- cell membranes expressing Gamma-aminobutyric acid A receptor alpha-6-beta-3-gamma-2. An outline of the steps: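 Ltk- cells expressing human α6β3γ2, scraped into PBS and resuspended in 10 mM KH2PO4/100 mM KCl pH 7.4. 1 h at 4 °C to equilibrium, filtration, scintillation counting.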

Structures are written as SMILES. pKi: −log10 of the molar value. Where only a bound is given, the exact number is not on record here.

Chain of GABA-A receptor; alpha-6/beta-3/gamma-2 (Q16445 whole entry, one chain of several): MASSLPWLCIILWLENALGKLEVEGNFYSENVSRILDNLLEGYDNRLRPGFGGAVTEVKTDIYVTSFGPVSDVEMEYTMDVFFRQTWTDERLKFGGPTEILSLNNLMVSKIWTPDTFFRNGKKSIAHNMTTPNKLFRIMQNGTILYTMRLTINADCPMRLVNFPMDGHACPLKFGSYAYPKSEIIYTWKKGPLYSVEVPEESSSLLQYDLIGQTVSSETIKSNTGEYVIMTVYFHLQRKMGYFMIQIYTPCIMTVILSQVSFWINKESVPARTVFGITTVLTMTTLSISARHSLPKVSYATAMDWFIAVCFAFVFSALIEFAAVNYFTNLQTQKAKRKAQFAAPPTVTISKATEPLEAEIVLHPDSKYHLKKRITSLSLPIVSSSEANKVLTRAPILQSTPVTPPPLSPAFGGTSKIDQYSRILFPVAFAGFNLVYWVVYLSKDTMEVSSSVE

Turning to `CCc1c(C(=O)OC)ncc2[nH]c3cc(OC)c(OC)cc3c12`, the pKi in test [1] is 8.40; in test [2] it was 8.24; in test [3], 9.00; in test [4], 8.08; in test [5], 6.87.
The matching figures for `CC(C)COc1cc2c(cn1)[nH]c1ccccc12`: 6.86, 7.60, 6.00, 6.91 and below 5.00.
For `CCOC(=O)c1ncc2[nH]c3ccc(OCc4ccccc4)cc3c2c1COC`, the pKi in test [1] is 8.22; in test [2], 8.39; in test [3] it was 8.35; in test [4] it was 8.38; in test [5] it was below 6.00.
Consider `CCOC(=O)c1[nH]cc2nc3ccc(OCc4ccccc4)cc3c-2c1CC`, for which the negative logarithm of the Ki (pKi) in test [1] was 7.23; in test [2], 7.68; in test [3] it was 7.17; in test [4], 7.11; in test [5], below 5.00.
In the case of `CC(C)(C)OC(=O)c1cc2c3ccccc3nc-2c[nH]1`, the pKi was 7.72 in test [1]; 9.14 in test [2]; 6.95 in test [3]; 7.82 in test [4]; below 5.30 in test [5].
Consider `CCc1c(OC)[nH]cc2nc3cc(OC)c(OC)cc3c1-2`, for which the negative-log Ki (pKi) in test [1], in test [2], in test [3], in test [4] and in test [5] was below 6.52 in each case.
For the compound `CCOC(=O)c1ncc2c(c1CC)c1ccccc1n2C`, the negative-log Ki (pKi) was below 6.00 in test [1]; below 6.00 in test [2]; below 6.00 in test [3]; below 6.00 in test [4]; below 5.00 in test [5].
For the compound `CCOC(=O)c1cc2c(cn1)[nH]c1ccccc12`, in test [2], the pKi was 8.92.
With `CC(C)Oc1cc2c(cn1)[nH]c1ccccc12`, the pKi in test [1] is below 5.52; in test [2], 6.55; in test [3], below 5.00; in test [4] it was below 5.52; in test [5], below 5.00.
As for `CCCCOc1cc2c(cn1)[nH]c1ccccc12`, the negative logarithm of the Ki (pKi) in test [1] is 6.61; in test [2] it was 7.43; in test [3] it was 6.00; in test [4] it was 6.71; in test [5], below 6.00.
With `CCCOc1cc2c(cn1)[nH]c1ccccc12`, the negative logarithm of the Ki (pKi) in test [1] is 7.16; in test [2] it was 8.28; in test [3], 6.23; in test [4] it was 7.28; in test [5], below 6.00.
In the case of `CCOC(=O)c1ncc2[nH]c3ccccc3c2c1COC`, the pKi is 8.32 in test [1]; 9.22 in test [2]; 7.98 in test [3]; 8.55 in test [4]; 5.94 in test [5].
Turning to `CCOc1[nH]cc2nc3cc(OC)c(OC)cc3c-2c1CC`, the negative-log Ki (pKi) in test [1], in test [2], in test [3], in test [4] and in test [5] was below 6.52 each time.
As for `CCOC(=O)c1[nH]cc2nc3cc(OC)c(OC)cc3c-2c1CC`, the negative logarithm of the Ki (pKi) is 8.40 in test [1]; 8.21 in test [2]; 8.48 in test [3]; 7.73 in test [4]; 7.13 in test [5].
For `CCC(C)Oc1cc2c3ccccc3nc-2c[nH]1` (stereo not drawn), in that order: 6.06, 6.61, below 5.00, 6.09 and below 5.00.
Consider `c1ccc(COc2cc3c4ccccc4nc-3c[nH]2)cc1`, for which the pKi is below 5.52 in test [1]; 6.08 in test [2]; below 5.00 in test [3]; below 5.52 in test [4]; below 5.00 in test [5].
On to `CC(C)CCOc1cc2c3ccccc3nc-2c[nH]1`, for which the pKi in test [1] is below 5.52; in test [2], 6.46; in test [3] it was below 5.52; in test [4], below 5.52; in test [5] it was below 5.00.
Regarding `Cc1ccc(-c2nc3ccc(C)cn3c2CC(=O)N(C)C)cc1` [ZOLPIDEM], the pKi in test [3] and in test [5] was below 5.00 throughout.

A word on the pKi: it is the negative decadic logarithm of the Ki, by convention in mol/L. Lower therefore signals a high Ki.
